Assay results pooled from the literature.
Lines come from different studies, so protocols differ.
Read-out: cell growth or viability

SMILES	cell line	method	tested at	time	measurement	result
O=C1Nc2ccc(C(=O)N3CCOCC3)cc2C(=O)CCc2ccccc21	L6				IC50	> 270000 nM
CCOC(=O)n1ccn(C)c1=S	GISTT1	resazurin		72 h	IC50	< 70 nM
O=C1CCc2ccccc2C(=O)c2ccccc2N1	L6				IC50	230000 nM
CN(C)CCCn1c2c(c3ccncc3c1=O)C(=O)c1ccccc1-2	CNSSF-539	SRB			GI50	708 nM
Cc1cc2c(cc1N1C(=O)c3cccc4c(CCCO)ccc(c34)C1=O)n(C)c(=O)n2C (racemic)	MDA-MB-453	resazurin			GI50	> 10000 nM
COc1cc2c(cc1OS(N)(=O)=O)CCN(Cc1cc(Cl)c(OC)c(OC)c1)C2	CNSSF-539	SRB			GI50	19 nM
CN(C)c1ccc(C(=C2C=CC(=[N+](C)C)C=C2)c2ccc(N(C)C)cc2)cc1	GISTT1	resazurin		72 h	IC50	520 nM
O=C1CCc2c(O)cccc2C(=O)Nc2ccccc21	L6				IC50	210000 nM
CC(=O)O[C@H]1C(=O)[C@@]2(C)[C@H]([C@H](OC(=O)c3ccccc3)[C@]3(O)C[C@H](OC(=O)[C@H](O)[C@@H](NC(=O)c4ccccc4)c4ccccc4)C(C)=C1C3(C)C)[C@]1(OC(C)=O)CO[C@@H]1C[C@@H]2O	GISTT1	resazurin		72 h	IC50	210 nM
CC(=O)Nc1cccc(-n2c(=O)n(C3CC3)c(=O)c3c(Nc4ccc(I)cc4F)n(C)c(=O)c(C)c32)c1	SW1417	resazurin	6.25 nM	72 h	viability	71.8%
N#Cc1ccc2c(c1)C(=O)CCc1ccccc1C(=O)N2	L6				IC50	160000 nM
COc1cc2c(cc1O)CCN(Cc1cc(Br)c(OC)c(OC)c1)C2	CNSSF-539	SRB			GI50	177 nM
CC[C@@]1(O)C(=O)OCc2c1cc1n(c2=O)Cc2cc3ccccc3nc2-1	CNSSF-539	SRB		48 h	GI50	10 nM
